Laboratory results taken from ChEMBL document CHEMBL1123024, “5,6-Diaryl-2,3-dihydroimidazo[2,1-b]thiazoles: a new class of immunoregulatory antiinflammatory agents” (1985).

How the values were obtained:
Mus musculus [1] = species on record: Mus musculus; assay: Immunoregulatory activity against oxazolone induced mouse contact sensitivity was evaluated as percent change; format: functional
Method in brief: (§1)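 Male C57B1/6 mice were sensitized with 0.1 mL of 5% oxazolone in absolute ethanol on the clipped abdomen. At 45 h the left hind leg was challenged with 5% oxazolone. Compound was given po in 0.5% tragacanth. Edema was read plethysmographically 24 h later as left minus right leg volume. Six mice vs eight controls; Student's t test.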

Rattus norvegicus [2] = assay: The compound was tested for percent change in nonimmune L3 inflammatory lesions in rat adjuvant-induced arthritis at 50 mg/kg; the %change is Not statistically significant; format: functional
Method in brief: (§2)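 Male Wistar rats received 0.75 mg M. butyricum in paraffin oil intradermally into the left hindpaw. Compounds were given daily po in 0.5% tragacanth from the injection day for 17 days, skipping days 4, 5, 11 and 12. Leg volumes were read by mercury displacement: left leg on day 3, both legs on day 16. Eight treated rats vs 16 vehicle controls; Student's t test. ED25 is the dose giving a 25% volume decrease, from at least three doses, with 95% limits by Fieller's theorem.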

Rattus norvegicus [3] = assay: The compound was tested for percent change in immune R16 inflammatory lesions in rat adjuvant-induced arthritis at 50 mg/kg; the %change is Not statistically significant; format: functional; method in brief: as §2
Rattus norvegicus [4] = assay: The compound was tested for percent change in nonimmune L16 inflammatory lesions in rat adjuvant-induced arthritis at 50 mg/kg; the %change is Not statistically significant; format: functional; method in brief: as §2
Mus musculus [5] = assay: Change in paw edema in methotrexate-suppressed oxazolone -induced contact sensitivity in mice at 5 mg/kg; % change was not statistically significant; format: functional
Rattus norvegicus [6] = species on record: Rattus norvegicus; assay: Inhibition of primary nonimmune L3 inflammatory lesions was measured.; format: functional; method in brief: as §2
Rattus norvegicus [7] = assay: Compound was tested by carrageenan -induced paw edema for percent change in paw volume of control sham operated rats; format: functional
Method in brief: (§3)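 Normal, adrenalectomized or sham-operated Lewis rats were dosed po in 0.5% tragacanth, hydrated. 1 h later paw volume was read, then […] of 1% carrageenan in 0.9% saline was injected into the right hindpaw plantar surface. Volume was re-read at 3 h. Percent change, treated vs control; Student's t test.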

Rattus norvegicus [8] = assay: Compound was tested by carrageenan -induced paw edema for percent change in paw volume on treated vs. control adrenalectomized rats; format: functional; method in brief: as §3
Rattus norvegicus [9] = species on record: Rattus norvegicus; assay: Inhibition of immune R16 inflammatory lesions was measured.; activity value ranges from 0.17 - 1.73; format: functional; method in brief: as §2
Rattus norvegicus [10] = species on record: Rattus norvegicus; assay: Inhibition of secondary nonimmune L16 inflammatory lesions was measured; activity value ranges from 0.19 - 0.79; format: functional; method in brief: as §2
Mus musculus [11] = assay: Change in paw edema in oxazolone -induced arthritic mice at 5 mg/kg
Rattus norvegicus [12] = species on record: Rattus norvegicus; assay: animal or person
Rattus norvegicus [13] = species on record: Rattus norvegicus; assay: animal or person; remark: listed apart in the source
Rattus norvegicus [14] = species on record: Rattus norvegicus; assay: animal or person; remark: listed apart in the source
Rattus norvegicus [15] = assay: The compound was tested for percent change in nonimmune L3 inflammatory lesions in rat adjuvant-induced arthritis at 50 mg/kg; format: functional; method in brief: as §2
Mus musculus [16] = assay: Immunoregulatory activity against oxazolone induced mouse contact sensitivity was evaluated as percent change at a dose of 10 mg/kg; format: functional; method in brief: as §1
Rattus norvegicus [17] = assay: The compound was tested for percent change in nonimmune L16 inflammatory lesions in rat adjuvant-induced arthritis at 50 mg/kg; format: functional; method in brief: as §2
Rattus norvegicus [18] = assay: The compound was tested for percent change in immune R16 inflammatory lesions in rat adjuvant-induced arthritis at 50 mg/kg; format: functional; method in brief: as §2
Rattus norvegicus [19] = species on record: Rattus norvegicus; assay: Inhibition of primary nonimmune, L3 inflammatory lesions was measured; format: functional; method in brief: as §2
Rattus norvegicus [20] = assay: Percent change in immune R16 inflammatory lesions in rat adjuvant-induced arthritis at 50 mg/kg; format: functional; method in brief: as §2
Rattus norvegicus [21] = assay: Change in 19S hemagglutinination titers in adjuvant-induced arthritic rats at 50 mg/kg.; format: functional
Mus musculus [22] = assay: Change in paw edema in methotrexate-suppressed oxazolone -induced contact sensitivity in mice at 50 mg/kg.; format: functional
Rattus norvegicus [23] = assay: Percent change in nonimmune L3 inflammatory lesions in rat adjuvant-induced arthritis at 50 mg/kg; format: functional; method in brief: as §2
Rattus norvegicus [24] = assay: Percent change in nonimmune L16 inflammatory lesions in rat adjuvant-induced arthritis at 50 mg/kg; format: functional; method in brief: as §2
Mus musculus [25] = species on record: Mus musculus; assay: Immunoregulatory activity against mouse contact sensitivity was evaluated as percent change; format: functional; method in brief: as §1
Rattus norvegicus [26] = species on record: Rattus norvegicus; assay: Inhibition of secondary nonimmune, L16 inflammatory lesions was measured; format: functional; method in brief: as §2
Mus musculus [27] = assay: Change in paw edema in oxazolone -induced arthritic mice at 50 mg/kg.
Rattus norvegicus [28] = assay: Change in 7S hemagglutinination titers in adjuvant-induced arthritic rats at 50 mg/kg.; format: functional
Rattus norvegicus [29] = assay: Compound was tested by carrageenan -induced paw edema for percent change in paw volume of control in adrenalectomized operated rats at 50 mg/kg.; format: functional; method in brief: as §3
Rattus norvegicus [30] = species on record: Rattus norvegicus; assay: Inhibition of immune, R16 inflammatory lesions was measured; format: functional; method in brief: as §2
Rattus norvegicus [31] = assay: Compound was tested by carrageenan -induced paw edema for percent change in paw volume of control sham operated rats at 50 mg/kg.; format: functional; method in brief: as §3
Mus musculus [32] = species on record: Mus musculus; assay: Immunoregulatory activity against oxazolone induced mouse contact sensitivity was evaluated as percent change; the % change was not statistically significant; format: functional, organism-based; method in brief: as §1
Rattus norvegicus [33] = assay: The compound was tested for percent change in immune R16 inflammatory lesions in rat adjuvant-induced arthritis at 50 mg/kg; the % change was not statistically significant; format: functional; method in brief: as §2
Rattus norvegicus [34] = assay: The compound was tested for percent change in nonimmune L3 inflammatory lesions in rat adjuvant-induced arthritis at 50 mg/kg; the % change was not statistically significant; format: functional; method in brief: as §2
Rattus norvegicus [35] = assay: The compound was tested for percent change in immune R16 inflammatory lesions in rat adjuvant-induced arthritis at 50 mg/kg; the % change was Not Significant; format: functional; method in brief: as §2

For COc1cccc(-c2nc3n(c2-c2cccc(OC)c2)CC[S+]3[O-])c1 (centres undefined), the Change (Mus musculus [1]) was 59%, the Change (Rattus norvegicus [2]) was 4% and the Change (Rattus norvegicus [3]) was 7%. The Change (Rattus norvegicus [4]) was 9%.

With COc1ccc(-c2nc(C(F)(F)F)[nH]c2-c2ccc(OC)cc2)cc1 [FLUMIZOLE] the Change (Mus musculus [5]) was 3%, the ED25 (Rattus norvegicus [6]) was 11 mg/kg and the Change (Rattus norvegicus [7]) was -48%. The Change (Rattus norvegicus [8]) was -47%, the ED25 (Rattus norvegicus [9]) was 0.78 mg/kg and the ED25 (Rattus norvegicus [10]) was 0.45 mg/kg. The Change (Mus musculus [11]) was -28%.

Compound c1ccc([C@H]2CN3CCSC3=N2)cc1 [LEVAMISOLE] has an ED25 (Rattus norvegicus [12]) of 127 mg/kg, an ED25 (Rattus norvegicus [13]) of 44.4 mg/kg and an ED25 (Rattus norvegicus [14]) of 73.4 mg/kg.

Compound COc1ccc(-c2nc3n(c2-c2ccc(OC)cc2)CC[S+]3[O-])cc1 (centres undefined) has a Change (Rattus norvegicus [15]) of -24%, a Change (Mus musculus [16]) of 76% and a Change (Rattus norvegicus [17]) of -29%. For the same compound, the Change (Rattus norvegicus [18]) was -32%.

Compound COc1ccc(-c2nc3n(c2-c2ccc(OC)cc2)CCS3)cc1 has an ED25 (Rattus norvegicus [19]) of 32.9 mg/kg, a Change (Rattus norvegicus [20]) of -21% and a Change (Rattus norvegicus [21]) of 1.2%. The Change (Mus musculus [22]) was 156%, the Change (Rattus norvegicus [23]) was -24% and the Change (Rattus norvegicus [24]) was -34%. The Change (Mus musculus [25]) was 211%, the ED25 (Rattus norvegicus [26]) was 18.7 mg/kg and the Change (Mus musculus [27]) was 211%. The Change (Rattus norvegicus [28]) was -3.7%, the Change (Rattus norvegicus [29]) was -58% and the ED25 (Rattus norvegicus [30]) was 24.4 mg/kg. For the same compound, the Change (Rattus norvegicus [31]) was -63%.

COc1ccc(-c2nc3sccn3c2-c2ccc(OC)cc2)cc1 was tested, and the Change (Mus musculus [32]) was “Not significant”, the Change (Rattus norvegicus [33]) was 0% and the Change (Rattus norvegicus [17]) was -9%. It also gave a Change (Rattus norvegicus [34]) of -6%.

Compound COc1ccc(-c2nc3n(c2-c2ccc(OC)cc2)CCS3(=O)=O)cc1 has a Change (Mus musculus [1]) of 95%, a Change (Rattus norvegicus [15]) of -11% and a Change (Rattus norvegicus [17]) of -12%. It also gave a Change (Rattus norvegicus [35]) of -7%.
